Measurements: ChEMBL document CHEMBL1255554, “9-Dihydroerythromycins as non-antibiotic motilin receptor agonists” (Bioorg Med Chem Lett, 2010)
In brackets after ≈: the same amount, converted by molar mass.

What was measured:
Motilin receptor = Motilin receptor (Oryctolagus cuniculus, UniProt A5A4K8); test: Agonist activity at motilin receptor in rabbit smooth muscle assessed as increase of muscle contraction; type: functional
Streptococcus pneumoniae = test: Antibacterial activity against erythromycin-sensitive Streptococcus pneumoniae ATCC 6301; type: functional
Summary of the method: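 Minimal growth inhibitory concentration (MIC) determined against the highly erythromycin-sensitive strain Streptococcus pneumoniae ATCC6301.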

[1] = target: Motilin receptor (Oryctolagus cuniculus) (UniProt A5A4K8); test: Agonist activity at motilin receptor in rabbit smooth muscle assessed as increase of muscle contraction at EC90 concentration treated three cycles of administration measured after 4th dose; type: functional
Summary of the method: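 Rabbit smooth muscle strip contractility assay. Drug given at its EC90 concentration for three cycles of administration and washout. The contractile response is expressed as % response at the 4th dose.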

hERG (KCNH2) = hERG (KCNH2) (Homo sapiens, UniProt Q12809); test: Inhibition of human ERG expressed in HEK cells at 30 uM; type: cell-based, HEK293; details: HEK cells expressing human ERG
Chain of hERG (KCNH2) (Q12809 whole entry): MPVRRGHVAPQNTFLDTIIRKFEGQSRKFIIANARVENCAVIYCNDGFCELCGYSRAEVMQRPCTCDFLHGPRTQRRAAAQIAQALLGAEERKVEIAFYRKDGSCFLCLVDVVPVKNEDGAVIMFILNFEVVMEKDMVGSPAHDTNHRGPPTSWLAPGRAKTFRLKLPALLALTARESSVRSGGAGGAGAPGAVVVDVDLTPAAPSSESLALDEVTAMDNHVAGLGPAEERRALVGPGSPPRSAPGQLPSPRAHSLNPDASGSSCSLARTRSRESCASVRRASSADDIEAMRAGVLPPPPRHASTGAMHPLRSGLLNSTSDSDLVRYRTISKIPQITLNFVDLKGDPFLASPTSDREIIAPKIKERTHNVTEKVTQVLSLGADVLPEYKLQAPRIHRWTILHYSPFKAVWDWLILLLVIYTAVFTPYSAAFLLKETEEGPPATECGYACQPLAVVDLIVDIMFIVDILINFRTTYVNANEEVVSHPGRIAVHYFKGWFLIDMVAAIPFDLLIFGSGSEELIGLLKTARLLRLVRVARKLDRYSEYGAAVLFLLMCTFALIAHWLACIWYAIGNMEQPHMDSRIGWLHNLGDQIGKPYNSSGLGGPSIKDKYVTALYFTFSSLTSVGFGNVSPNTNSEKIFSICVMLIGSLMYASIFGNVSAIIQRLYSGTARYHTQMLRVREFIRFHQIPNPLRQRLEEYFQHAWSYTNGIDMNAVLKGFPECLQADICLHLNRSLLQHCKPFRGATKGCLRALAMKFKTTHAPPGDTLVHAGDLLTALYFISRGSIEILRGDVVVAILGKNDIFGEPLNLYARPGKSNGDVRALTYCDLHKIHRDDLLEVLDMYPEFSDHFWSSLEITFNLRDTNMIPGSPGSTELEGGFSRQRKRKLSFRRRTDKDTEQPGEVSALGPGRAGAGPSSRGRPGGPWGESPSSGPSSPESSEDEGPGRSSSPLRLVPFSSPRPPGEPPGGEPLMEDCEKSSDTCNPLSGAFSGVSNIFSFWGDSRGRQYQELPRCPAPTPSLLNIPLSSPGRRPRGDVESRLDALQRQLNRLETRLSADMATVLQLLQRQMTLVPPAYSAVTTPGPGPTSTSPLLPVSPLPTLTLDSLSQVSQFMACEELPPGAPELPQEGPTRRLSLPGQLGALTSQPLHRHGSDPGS

Chain of Motilin receptor (A5A4K8 whole entry): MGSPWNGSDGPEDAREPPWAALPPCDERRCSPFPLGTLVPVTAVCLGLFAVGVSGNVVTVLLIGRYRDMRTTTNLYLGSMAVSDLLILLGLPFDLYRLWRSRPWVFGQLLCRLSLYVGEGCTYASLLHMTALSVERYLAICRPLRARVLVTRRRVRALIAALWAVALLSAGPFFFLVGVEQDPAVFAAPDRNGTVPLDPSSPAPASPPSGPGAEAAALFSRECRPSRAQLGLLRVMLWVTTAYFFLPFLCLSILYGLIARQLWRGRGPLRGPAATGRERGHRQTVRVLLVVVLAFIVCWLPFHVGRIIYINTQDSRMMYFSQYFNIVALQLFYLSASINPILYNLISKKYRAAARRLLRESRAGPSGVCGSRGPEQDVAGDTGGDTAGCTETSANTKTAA
Chain of Motilin receptor (Oryctolagus cuniculus) (A5A4K8 as listed by the source): as the sequence (A5A4K8 whole entry) above

| SMILES | EC50 (Motilin receptor) | MIC (Streptococcus pneumoniae) | Activity [1] | inhibition at 30 µM (hERG (KCNH2)) |
| --- | --- | --- | --- | --- |
| CC[C@H]1OC(=O)[C@H](C)[C@@H](O[C@@H]2C[C@@](C)(OC)[C@@H](O)[C@H](C)O2)[C@H](C)[C@@H](O[C@@H]2O[C@H](C)C[C@H](NC(C)C)[C@H]2O)[C@](C)(O)C[C@@H](C)[C@H](O)[C@H](C)[C@@H](O)[C@]1(C)O | > 5000 nM | > 128 µg/mL | – | – |
| CC[C@H]1OC(=O)[C@H](C)[C@@H](O[C@@H]2C[C@@](C)(OC)[C@@H](O)[C@H](C)O2)[C@H](C)[C@@H](O[C@@H]2O[C@H](C)C[C@H](N(C)C[C@H](C)O)[C@H]2O)[C@](C)(O)C[C@@H](C)[C@H](O)[C@H](C)[C@@H](O)[C@H]1C | 180 nM | > 128 µg/mL | 70% | – |
| CC[C@H]1OC(=O)[C@H](C)[C@@H](O[C@H]2C[C@@](C)(OC)[C@@H](O)[C@H](C)O2)[C@H](C)[C@@H](O[C@@H]2O[C@H](C)C[C@H](N(C)C)[C@H]2O)[C@](C)(O)C[C@@H](C)C(=O)[C@H](C)[C@@H](O)[C@]1(C)O [ERYTHROMYCIN] | – | 0.03 µg/mL (≈ 0.0409 µM) | – | – |
| CC[C@H]1OC(=O)[C@H](C)[C@@H](O[C@@H]2C[C@@](C)(OC)[C@@H](O)[C@H](C)O2)[C@H](C)[C@@H](O[C@@H]2O[C@H](C)C[C@H](N(C)CC(C)(C)O)[C@H]2O)[C@](C)(O)C[C@@H](C)[C@H](O)[C@H](C)[C@@H](O)[C@]1(C)O | 100 nM | > 128 µg/mL | 89% | 25% |
| CC[C@H]1OC(=O)[C@H](C)[C@@H](O[C@@H]2C[C@@](C)(OC)[C@@H](O)[C@H](C)O2)[C@H](C)[C@@H](O[C@@H]2O[C@H](C)C[C@H](N(C)CCF)[C@H]2O)[C@](C)(O)C[C@@H](C)[C@H](O)[C@H](C)[C@@H](O)[C@]1(C)O | 3800 nM | – | – | – |
| CC[C@H]1OC(=O)[C@H](C)[C@@H](O[C@@H]2C[C@@](C)(OC)[C@@H](O)[C@H](C)O2)[C@H](C)[C@@H](O[C@@H]2O[C@H](C)C[C@H](N(C)CC3(C)CC3)[C@H]2O)[C@](C)(O)C[C@@H](C)[C@H](O)[C@H](C)[C@@H](O)[C@]1(C)O | 2000 nM | 64 µg/mL (≈ 81 µM) | – | – |
| CC[C@H]1OC(=O)[C@H](C)[C@@H](O[C@@H]2C[C@@](C)(OC)[C@@H](O)[C@H](C)O2)[C@H](C)[C@@H](O[C@@H]2O[C@H](C)C[C@H](N(C)C[C@@H](C)O)[C@H]2O)[C@](C)(O)C[C@@H](C)[C@H](O)[C@H](C)[C@@H](O)[C@H]1C | 280 nM | > 128 µg/mL | 89% | 38% |
| CC[C@H]1OC(=O)[C@H](C)[C@@H](O[C@@H]2C[C@@](C)(OC)[C@@H](O)[C@H](C)O2)[C@H](C)[C@@H](O[C@@H]2O[C@H](C)C[C@H](N(C)CC3CC3)[C@H]2O)[C@](C)(O)C[C@@H](C)[C@H](O)[C@H](C)[C@@H](O)[C@]1(C)O | 310 nM | 32 µg/mL (≈ 41.2 µM) | – | – |
| CC[C@H]1OC(=O)[C@H](C)[C@@H](O[C@@H]2C[C@@](C)(OC)[C@@H](O)[C@H](C)O2)[C@H](C)[C@@H](O[C@@H]2O[C@H](C)C[C@H](N(C)C(C)C)[C@H]2O)[C@](C)(O)C[C@@H](C)[C@H](O)[C@H](C)[C@@H](O)[C@]1(C)O | 260 nM | 32 µg/mL (≈ 41.9 µM) | 76% | 80% |
| CC[C@H]1OC(=O)[C@H](C)[C@@H](O[C@@H]2C[C@@](C)(OC)[C@@H](O)[C@H](C)O2)[C@H](C)[C@@H](O[C@@H]2O[C@H](C)C[C@H](N(C)CC(C)C)[C@H]2O)[C@](C)(O)C[C@@H](C)[C@H](O)[C@H](C)[C@@H](O)[C@]1(C)O | 363 nM | – | 81% | – |
| CC[C@H]1OC(=O)[C@H](C)[C@@H](O[C@@H]2C[C@@](C)(OC)[C@@H](O)[C@H](C)O2)[C@H](C)[C@@H](O[C@@H]2O[C@H](C)C[C@H](N(C)C3CCC3)[C@H]2O)[C@](C)(O)C[C@@H](C)[C@H](O)[C@H](C)[C@@H](O)[C@]1(C)O | 350 nM | 128 µg/mL (≈ 165 µM) | 90% | 38% |
| CC[C@H]1OC(=O)[C@H](C)[C@@H](O[C@@H]2C[C@@](C)(OC)[C@@H](O)[C@H](C)O2)[C@H](C)[C@@H](O[C@@H]2O[C@H](C)C[C@H](N(C)C3CCC3)[C@H]2O)[C@](C)(O)C[C@@H](C)[C@H](O)[C@H](C)[C@@H](O)[C@H]1C | 300 nM | > 128 µg/mL | 71% | – |
| CC[C@H]1OC(=O)[C@H](C)[C@@H](O[C@@H]2C[C@@](C)(OC)[C@@H](O)[C@H](C)O2)[C@H](C)[C@@H](O[C@@H]2O[C@H](C)C[C@H](N(C)CC(O)CO)[C@H]2O)[C@](C)(O)C[C@@H](C)[C@H](O)[C@H](C)[C@@H](O)[C@]1(C)O (stereo not given in full) | 2500 nM | – | – | – |
| CC[C@H]1OC(=O)[C@H](C)[C@@H](O[C@@H]2C[C@@](C)(OC)[C@@H](O)[C@H](C)O2)[C@H](C)[C@@H](O[C@@H]2O[C@H](C)C[C@H](N(C)CCOC)[C@H]2O)[C@](C)(O)C[C@@H](C)[C@H](O)[C@H](C)[C@@H](O)[C@]1(C)O | 7700 nM | – | – | – |
| CC[C@H]1OC(=O)[C@H](C)[C@@H](O[C@@H]2C[C@@](C)(OC)[C@@H](O)[C@H](C)O2)[C@H](C)[C@@H](O[C@@H]2O[C@H](C)C[C@H](N(C)CC(N)=O)[C@H]2O)[C@](C)(O)C[C@@H](C)[C@H](O)[C@H](C)[C@@H](O)[C@]1(C)O | > 5000 nM | – | – | – |
| CC[C@H]1OC(=O)[C@H](C)[C@@H](O[C@@H]2C[C@@](C)(OC)[C@@H](O)[C@H](C)O2)[C@H](C)[C@@H](O[C@@H]2O[C@H](C)C[C@H](N(C)C[C@@H](C)O)[C@H]2O)[C@](C)(O)C[C@@H](C)[C@H](O)[C@H](C)[C@@H](O)[C@]1(C)O | 460 nM | > 128 µg/mL | 93% | – |
| CC[C@H]1OC(=O)[C@H](C)[C@@H](O[C@@H]2C[C@@](C)(OC)[C@@H](O)[C@H](C)O2)[C@H](C)[C@@H](O[C@@H]2O[C@H](C)C[C@H](N(C)C3COC3)[C@H]2O)[C@](C)(O)C[C@@H](C)[C@H](O)[C@H](C)[C@@H](O)[C@]1(C)O | 5700 nM | 32 µg/mL (≈ 41.1 µM) | – | – |
| CC[C@H]1OC(=O)[C@H](C)[C@@H](O[C@@H]2C[C@@](C)(OC)[C@@H](O)[C@H](C)O2)[C@H](C)[C@@H](O[C@@H]2O[C@H](C)C[C@H](N(C)CC(C)(C)O)[C@H]2O)[C@](C)(O)C[C@@H](C)[C@H](O)[C@H](C)[C@@H](O)[C@H]1C | 100 nM | > 128 µg/mL | 56% | – |
| CC[C@H]1OC(=O)[C@H](C)[C@@H](O[C@@H]2C[C@@](C)(OC)[C@@H](O)[C@H](C)O2)[C@H](C)[C@@H](O[C@@H]2O[C@H](C)C[C@H](N(C)C[C@H](C)O)[C@H]2O)[C@](C)(O)C[C@@H](C)[C@H](O)[C@H](C)[C@@H](O)[C@]1(C)O | 360 nM | 128 µg/mL (≈ 164 µM) | 95% | 16% |
| CC[C@H]1OC(=O)[C@H](C)[C@@H](O[C@@H]2C[C@@](C)(OC)[C@@H](O)[C@H](C)O2)[C@H](C)[C@@H](O[C@@H]2O[C@H](C)C[C@H](N(C)C(C)C)[C@H]2O)[C@](C)(O)C[C@@H](C)[C@H](O)[C@H](C)[C@@H](O)[C@H]1C | 106 nM | 128 µg/mL (≈ 171 µM) | 79% | – |
| C=C(C)CN(C)[C@H]1C[C@@H](C)O[C@@H](O[C@@H]2[C@@H](C)[C@H](O[C@@H]3C[C@@](C)(OC)[C@@H](O)[C@H](C)O3)[C@@H](C)C(=O)O[C@H](CC)[C@@](C)(O)[C@H](O)[C@@H](C)[C@@H](O)[C@H](C)C[C@@]2(C)O)[C@@H]1O | 2400 nM | – | – | – |
| CC[C@H]1OC(=O)[C@H](C)[C@@H](O[C@@H]2C[C@@](C)(OC)[C@@H](O)[C@H](C)O2)[C@H](C)[C@@H](O[C@@H]2O[C@H](C)C[C@H](N(C)CCO)[C@H]2O)[C@](C)(O)C[C@@H](C)[C@H](O)[C@H](C)[C@@H](O)[C@]1(C)O | 210 nM | 8 µg/mL (≈ 10.4 µM) | 86% | – |
| CC[C@H]1OC(=O)[C@H](C)[C@@H](O[C@@H]2C[C@@](C)(OC)[C@@H](O)[C@H](C)O2)[C@H](C)[C@@H](O[C@@H]2O[C@H](C)C[C@H](NC3CCC3)[C@H]2O)[C@](C)(O)C[C@@H](C)[C@H](O)[C@H](C)[C@@H](O)[C@]1(C)O | > 5000 nM | 16 µg/mL (≈ 21 µM) | – | – |
| CC[C@H]1OC(=O)[C@H](C)[C@@H](O[C@@H]2C[C@@](C)(OC)[C@@H](O)[C@H](C)O2)[C@H](C)[C@@H](O[C@@H]2O[C@H](C)C[C@H](N(C)CCN)[C@H]2O)[C@](C)(O)C[C@@H](C)[C@H](O)[C@H](C)[C@@H](O)[C@]1(C)O | 7300 nM | – | – | – |
| CC[C@H]1OC(=O)[C@H](C)[C@@H](O[C@@H]2C[C@@](C)(OC)[C@@H](O)[C@H](C)O2)[C@H](C)[C@@H](O[C@@H]2O[C@H](C)C[C@H](N(C)C3CCCC3)[C@H]2O)[C@](C)(O)C[C@@H](C)[C@H](O)[C@H](C)[C@@H](O)[C@]1(C)O | > 5000 nM | 128 µg/mL (≈ 162 µM) | – | – |
| CC[C@H]1OC(=O)[C@H](C)[C@@H](O[C@@H]2C[C@@](C)(OC)[C@@H](O)[C@H](C)O2)[C@H](C)[C@@H](O[C@@H]2O[C@H](C)C[C@H](N(C)CCCO)[C@H]2O)[C@](C)(O)C[C@@H](C)[C@H](O)[C@H](C)[C@@H](O)[C@]1(C)O | 700 nM | – | – | – |
